The source made the active and inactive calls. The calls are words filed in the database; no cut-off is given here.
How the values were obtained:
[1] = tested on: Calvarial osteoblast; assay: Osteogenic activity in Sprague-Dawley rat calvarial osteoblasts assessed as BMP-2 level at 1000 nM after 48 hrs by ELISA relative to control; type: functional
[2] = tested on: Calvarial osteoblast; assay: Osteogenic activity in Sprague-Dawley rat calvarial osteoblasts assessed as BMP-2 level at 100 nM after 48 hrs by ELISA relative to control; type: functional
[3] = tested on: Calvarial osteoblast; assay: Osteogenic activity in Sprague-Dawley rat calvarial osteoblasts assessed as BMP-2 level at 10 nM after 48 hrs by ELISA relative to control; type: functional
[4] = tested on: Calvarial osteoblast; assay: Osteogenic activity in Sprague-Dawley rat calvarial osteoblasts assessed as BMP-2 level at 1 nM after 48 hrs by ELISA relative to control; type: functional
[5] = tested on: Calvarial osteoblast; assay: Osteogenic activity in Sprague-Dawley rat calvarial osteoblasts assessed as BMP-2 level at 0.1 nM after 48 hrs by ELISA relative to control; type: functional
[6] = tested on: Calvarial osteoblast; assay: Osteogenic activity in Sprague-Dawley rat calvarial osteoblasts assessed as BMP-2 mRNA expression at 0.1 to 1000 nM after 48 hrs by qPCR analysis relative to control; type: functional, cell-based
[7] = tested on: MC3T3-E1; assay: Inhibition of 20S proteasome in mouse MC3T3-E1 cells at 100 nM after 48 hrs by Bradford assay; type: cell-based
In short: (§1)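 MC3T3-E1 cells seeded at 2 × 10⁶/well and treated for 48 h. Lysed in HEPES pH 7.5/EDTA/NaCl/1% Triton X-100 on ice; protein measured by Bradford. 10 μg lysate incubated with fluorogenic 20S proteasome substrate for 1 h at 37 °C in the dark, fluorescence read at 380/460 nm. Lactacystin 25 μM as reference. Mean ± SEM, three independent experiments.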

[8] = tested on: MC3T3-E1; assay: Inhibition of 20S proteasome in mouse MC3T3-E1 cells after 48 hrs by Bradford assay; type: cell-based; in short: as §1
[9] = tested on: Rattus norvegicus; assay: Toxicity in Sprague-Dawley rat assessed as effect on cuspid valve BMP-7 mRNA expression at 1 to 5 mg/kg/day after 2 weeks by qPCR analysis relative to vehicle-treated control; type: organism-based; conditions: in vivo, 336 h
[10] = tested on: Rattus norvegicus; assay: Toxicity in Sprague-Dawley rat assessed as effect on cuspid valve BMP-4 mRNA expression at 1 to 5 mg/kg/day after 2 weeks by qPCR analysis relative to vehicle-treated control; type: organism-based; conditions: in vivo, 336 h
[11] = tested on: Rattus norvegicus; assay: Toxicity in Sprague-Dawley rat assessed as effect on cuspid valve BMP-2 mRNA expression at 1 to 5 mg/kg/day after 2 weeks by qPCR analysis relative to vehicle-treated control; type: organism-based; conditions: in vivo, 336 h
[12] = tested on: Rattus norvegicus; assay: Toxicity in Sprague-Dawley rat assessed as effect on aorta BMP-7 mRNA expression at 1 to 5 mg/kg/day after 2 weeks by qPCR analysis relative to vehicle-treated control; type: organism-based; conditions: in vivo, 336 h
[13] = tested on: Rattus norvegicus; assay: Toxicity in Sprague-Dawley rat assessed as effect on aorta BMP-4 mRNA expression at 1 to 5 mg/kg/day after 2 weeks by qPCR analysis relative to vehicle-treated control; type: organism-based; conditions: in vivo, 336 h
[14] = tested on: Rattus norvegicus; assay: Toxicity in Sprague-Dawley rat assessed as effect on aorta BMP-2 mRNA expression at 1 to 5 mg/kg/day after 2 weeks by qPCR analysis relative to vehicle-treated control; type: organism-based; conditions: in vivo, 336 h
[15] = tested on: Rattus norvegicus; assay: Osteogenic activity in Sprague-Dawley rat femur drill-hole fracture model assessed as decrease in structure model index at 1 to 5 mg/kg/day after 2 weeks by micro-CT method relative to vehicle-treated control; type: functional, organism-based
In short: (§2)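 Same rat femoral drill-hole model: 10 rats/group, 1.0 or 5.0 mg·kg⁻¹·day⁻¹ or gum acacia vehicle for 2 weeks starting the day after injury. Femurs taken at autopsy; μCT of the drill-hole gives BV/TV, Tb.N, Tb.Th, Tb.Sp, Conn.Dens and SMI. Mean ± SEM.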

[16] = tested on: Rattus norvegicus; assay: Osteogenic activity in Sprague-Dawley rat femur drill-hole fracture model assessed as decrease in trabecular spacing at 1 to 5 mg/kg/day after 2 weeks by micro-CT method relative to vehicle-treated control; type: functional, organism-based; in short: as §2
[17] = tested on: Rattus norvegicus; assay: Osteogenic activity in Sprague-Dawley rat femur drill-hole fracture model assessed as increase in connection density at 1 to 5 mg/kg/day after 2 weeks by micro-CT method relative to vehicle-treated control; type: functional, organism-based; in short: as §2
[18] = tested on: Rattus norvegicus; assay: Osteogenic activity in Sprague-Dawley rat femur drill-hole fracture model assessed as increase in trabecular thickness at 1 to 5 mg/kg/day after 2 weeks by micro-CT method relative to vehicle-treated control; type: functional, organism-based; in short: as §2
[19] = tested on: Rattus norvegicus; assay: Osteogenic activity in Sprague-Dawley rat femur drill-hole fracture model assessed as increase in trabecular number at 1 to 5 mg/kg/day after 2 weeks by micro-CT method relative to vehicle-treated control; type: functional, organism-based; in short: as §2
[20] = tested on: Rattus norvegicus; assay: Osteogenic activity in Sprague-Dawley rat femur drill-hole fracture model assessed as increase in bone volume/trabecular volume at 1 to 5 mg/kg/day after 2 weeks by micro-CT method relative to vehicle-treated control; type: functional, organism-based; in short: as §2
[21] = tested on: Rattus norvegicus; assay: Osteogenic activity in Sprague-Dawley rat femur drill-hole fracture model assessed as bone formation at 5 mg/kg/day after 2 weeks by calcein labeling-based confocal microscopy relative to vehicle-treated control; type: functional
In short: (§3)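 Bilateral femoral diaphysis drill-hole (0.8 mm bit, 2 cm above knee) in rats, 10 per group. Daily dosing at 1.0 or 5.0 mg·kg⁻¹·day⁻¹, or gum acacia/water vehicle, from the day after injury for 2 weeks. Calcein 20 mg/kg i.p. given 2 days before autopsy. Acrylic-embedded 50 μm sections imaged by confocal microscopy; calcein intensity quantified. Mean ± SEM.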

[22] = tested on: Rattus norvegicus; assay: Osteogenic activity in Sprague-Dawley rat femur drill-hole fracture model assessed as bone formation at 1 mg/kg/day after 2 weeks by calcein labeling-based confocal microscopy relative to vehicle-treated control; type: functional; in short: as §3
[23] = species: Rattus norvegicus; assay: Osteogenic activity in Sprague-Dawley rat femur drill-hole fracture model assessed as increase in osteoblast formation after 2 weeks by calcein labeling-based confocal microscopy relative to vehicle-treated control; type: functional, organism-based; in short: as §3
[24] = species: Rattus norvegicus; assay: Osteogenic activity in Sprague-Dawley rat femur drill-hole fracture model assessed as increase in callus regeneration after 2 weeks by calcein labeling-based confocal microscopy relative to vehicle-treated control; type: functional, organism-based; in short: as §3
[25] = species: Rattus norvegicus; assay: Osteogenic activity in Sprague-Dawley rat femur drill-hole fracture model assessed as increase in osteoblast recruitment after 2 weeks by calcein labeling-based confocal microscopy relative to vehicle-treated control; type: functional, organism-based; in short: as §3
[26] = tested on: Calvarial osteoblast; assay: Induction of […] mRNA expression in Sprague-Dawley rat calvarial osteoblasts at 10 nM after 72 hrs by qPCR analysis in presence of noggin; type: functional, cell-based
In short: (§4)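 Rat calvarial osteoblasts treated for 72 h with 10 nM compound, 100 ng/mL BMP-2 and 50 ng/mL noggin, alone or combined. Runx-2 and osteocalcin mRNA measured by qPCR. Data are mean ± SEM from three independent experiments.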

[27] = tested on: Calvarial osteoblast; assay: Induction of Runx-2 mRNA expression in Sprague-Dawley rat calvarial osteoblasts at 10 nM after 72 hrs by qPCR analysis in presence of noggin; type: functional, cell-based; in short: as §4
[28] = tested on: Calvarial osteoblast; assay: Induction of type 1 collagen mRNA expression in Sprague-Dawley rat calvarial osteoblasts at 10 nM by qPCR analysis; type: functional, cell-based; conditions: TDE = time-dependent effect
In short: (§5)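 Primary calvarial osteoblasts from pooled 1–2-day-old Sprague–Dawley rat pups (both sexes), released by sequential Dispase/collagenase P digestion at 37 °C. Cells kept in osteoblast differentiation medium with 10 nM compound or vehicle and sampled at several time points (24 h up to 72 h) for qPCR. Results given as fold change, mean ± SEM, triplicate.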

[29] = tested on: Calvarial osteoblast; assay: Induction of […] mRNA expression in Sprague-Dawley rat calvarial osteoblasts at 10 nM by qPCR analysis; type: functional, cell-based; conditions: TDE = time-dependent effect; in short: as §5
[30] = tested on: Calvarial osteoblast; assay: Induction of BMP-2 mRNA expression in Sprague-Dawley rat calvarial osteoblasts at 10 nM by qPCR analysis; type: functional, cell-based; conditions: TDE = time-dependent effect; in short: as §5
[31] = tested on: Calvarial osteoblast; assay: Induction of Runx mRNA expression in Sprague-Dawley rat calvarial osteoblasts at 10 nM by qPCR analysis; type: functional, cell-based; conditions: TDE = time-dependent effect; in short: as §5
[32] = tested on: Calvarial osteoblast; assay: Induction of mineralization in Sprague-Dawley rat calvarial osteoblasts assessed as increase of mineralized nodule formation at 10 nM after 21 days by Alizarin Red S staining relative to vehicle-treated control; type: functional, cell-based
In short: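 Rat calvarial osteoblasts grown to 80% confluence, then plated at 25 000 cells/well in differentiation medium (growth medium plus 50 μg/mL ascorbic acid and […]) with 10 nM compound or vehicle. Medium changed every other day for 21 days. Cells fixed in 4% paraformaldehyde and stained with 40 mM Alizarin Red S (pH 4.5). Dye extracted with 10% acetic acid at 85 °C, neutralized, OD 405 nm read.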

## O=C(O)c1ccccc1C(=O)NC(Cc1ccccc1)C(=O)N(Cc1ccccc1)CC(OCc1ccccc1)c1ccccc1 (stereo not drawn)
[1]
  Activity: 92.6%
[2]
  Activity: 103.27%
[3]
  Activity: 98.34%
[4]
  Activity: 100.66%
[5]
  Activity: 89.8%

## N#CC(CN(Cc1ccccc1)C(=O)C(Cc1ccccc1)NC(=O)c1ccccc1C(=O)O)c1ccccc1 (stereo not drawn)
[1]
  Activity: 92.6%
[2]
  Activity: 96.69%
[3]
  Activity: 89.28%
[4]
  Activity: 97.35%
[5]
  Activity: 83.6%

## O=C(O)c1ccccc1C(=O)NC(Cc1ccccc1)C(=O)NCCc1ccccc1 (stereo not drawn)
[6]
  Activity: Active
[1]
  Activity: 132%
[2]
  Activity: 166.11%
[3]
  Activity: 114.24%
[4]
  Activity: 122.8%
[5]
  Activity: 111%

## Cc1ccc(S(=O)(=O)OC(CNC(=O)C(Cc2ccccc2)NC(=O)c2ccccc2C(=O)O)c2ccccc2)cc1 (stereo not drawn)
[1]
  Activity: 104%
[2]
  Activity: 114.88%
[3]
  Activity: 111.78%
[4]
  Activity: 131.75%
[5]
  Activity: 119%

## Cc1ccc(S(=O)(=O)OC(CN(Cc2ccccc2)C(=O)C(Cc2ccccc2)NC(=O)c2ccccc2C(=O)O)c2ccccc2)cc1 (stereo not drawn)
[1]
  Activity: 111%
[2]
  Activity: 98.7%
[3]
  Activity: 109.39%
[4]
  Activity: 141.67%
[5]
  Activity: 122%

## O=C(O)c1ccccc1C(=O)NC(Cc1ccccc1)C(=O)NCC(OCc1ccccc1)c1ccccc1 (stereo not drawn)
[1]
  Activity: 93.6%
[2]
  Activity: 117.2%
[3]
  Activity: 101.32%
[4]
  Activity: 107.27%
[5]
  Activity: 87.8%

## CC(=O)OC(CNC(=O)C(Cc1ccccc1)NC(=O)c1ccccc1C(=O)O)c1ccccc1 (stereo not drawn)
[1]
  Activity: 103%
[2]
  Activity: 96.03%
[3]
  Activity: 98.33%
[4]
  Activity: 98.67%
[5]
  Activity: 106%

## CC(=O)OC(CN(Cc1ccccc1)C(=O)C(Cc1ccccc1)NC(=O)c1ccccc1C(=O)O)c1ccccc1 (stereo not drawn)
[1]
  Activity: 100.6%
[2]
  Activity: 98.76%
[3]
  Activity: 83.45%
[4]
  Activity: 89.49%
[5]
  Activity: 88.7%

## O=C(OC(CN(Cc1ccccc1)C(=O)C(Cc1ccccc1)NC(=O)c1ccccc1C(=O)O)c1ccccc1)c1ccccc1 (stereo not drawn)
[1]
  Activity: 112%
[2]
  Activity: 103.15%
[3]
  Activity: 103.15%
[4]
  Activity: 107.69%
[5]
  Activity: 98.4%

## O=C(O)c1ccccc1C(=O)NC(Cc1ccccc1)C(=O)N(Cc1ccccc1)CC(O)c1ccccc1 (stereo not drawn)
[7]
  inhibition: inactive
[8]
  inhibition: Dose-dependent effect
[9]
  Activity: Non-toxic
[10]
  Activity: Non-toxic
[11]
  Activity: Non-toxic
[12]
  Activity: Non-toxic
[13]
  Activity: Non-toxic
[14]
  Activity: Non-toxic
[15]
  Activity: Active
[16]
  Activity: Active
[17]
  Activity: Active
[18]
  Activity: Active
[19]
  Activity: Active
[20]
  Activity: Active
[21]
  fold change (FC): 3.12
[22]
  fold change (FC): 2.16
[23]
  Activity: Dose-dependent effect
[24]
  Activity: Dose-dependent effect
[25]
  Activity: Dose-dependent effect
[26]
  Activity: inactive
[27]
  Activity: inactive
[28]
  Activity: tde
[29]
  Activity: tde
[30]
  Activity: tde
[31]
  Activity: tde
[32]
  Activity: Active
[6]
  Activity: Active
[1]
  Activity: 133%
[2]
  Activity: 137.2%
[3]
  Activity: 155.6%
[4]
  Activity: 159.5%
[5]
  Activity: 140%

From ChEMBL document CHEMBL2169743, “Identification of novel 2-((1-(benzyl(2-hydroxy-2-phenylethyl)amino)-1-oxo-3-phenylpropan-2-yl)carbamoyl)benzoic acid analogues as BMP-2 stimulators” (J Med Chem, 2012)
